Measured values taken from ChEMBL document CHEMBL2424551, “Synthesis, in vitro evaluation and molecular modelling of naphthalimide analogue as anticancer agents” (2013).

Key:
Assay type in all cases: functional
[1] = test system: SW-620; assay: Growth inhibition of human SW620 cells at 10 uM after 48 hrs by SRB assay; settings: SW-620, 48 h, read-out: GI
Procedure, shortened: (§1)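 NCI 60-cell-line screen with a single 10 µM dose. Cells are grown in RPMI 1640 with 5% FBS and 2 mM L-glutamine, plated at 5000–40,000 cells/well according to doubling time, and preincubated 24 h at 37 °C, 5% CO2; time-zero plates are TCA-fixed at that point. Drug exposure is 48 h. Adherent cells are fixed with cold TCA, stained with 0.4% SRB in 1% acetic acid and read at 515 nm. Percent growth is calculated relative to time-zero and untreated controls and reported as GI%.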

[2] = test system: RPMI-8226; assay: Growth inhibition of human RPMI8226 cells at 10 uM after 48 hrs by SRB assay; settings: RPMI-8226, 48 h, read-out: GI
Procedure, shortened: (§2)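 Cells grown in RPMI 1640 with 5% FBS and 2 mM L-glutamine, plated at 5000–40,000 cells/well by doubling time and preincubated 24 h (37 °C, 5% CO2); a time-zero plate is TCA-fixed. Single dose added, then 48 h incubation. Fixed with cold TCA, stained with 0.4% SRB, dye solubilized in 10 mM Tris base, absorbance at 515 nm; percent growth vs time-zero and untreated control.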

[3] = test system: NCI-H322M; assay: Growth inhibition of human NCI-H322M cells at 10 uM after 48 hrs by SRB assay; settings: read-out: GI; procedure, shortened: as §2
[4] = test system: SN12C; assay: Growth inhibition of human SN12C cells at 10 uM after 48 hrs by SRB assay; settings: read-out: GI; procedure, shortened: as §1
[5] = Growth inhibition of human HCC2998 cells at 10 uM after 48 hrs by SRB assay; settings: HCC 2998, 48 h, read-out: GI; procedure, shortened: as §2
[6] = test system: SR; assay: Growth inhibition of human SR cells at 10 uM after 48 hrs by SRB assay; settings: read-out: GI; procedure, shortened: as §1
[7] = test system: CAKI-1; assay: Growth inhibition of human Caki1 cells at 10 uM after 48 hrs by SRB assay; settings: CAKI-1, 48 h, read-out: GI; procedure, shortened: as §2
[8] = test system: HL-60(TB); assay: Growth inhibition of human HL-60(TB) cells at 10 uM after 48 hrs by SRB assay; settings: HL-60, 48 h, read-out: GI
Procedure, shortened: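 Single-concentration pass across the 60-line panel in RPMI 1640 with 5% FBS. Cells preincubated 24 h, then exposed 48 h at 37 °C, 5% CO2. Read by SRB staining with absorbance at 515 nm. Percent growth is taken relative to time-zero and untreated controls and reported as percent growth inhibition (GI %).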

[9] = test system: MDA-MB-435; assay: Growth inhibition of human MDA-MB-435 cells at 10 uM after 48 hrs by SRB assay; settings: MDA-MB-435, 48 h, read-out: GI; procedure, shortened: as §2
[10] = test system: SNB-75; assay: Growth inhibition of human SNB75 cells at 10 uM after 48 hrs by SRB assay; settings: SNB-75, 48 h, read-out: GI; procedure, shortened: as §1
[11] = test system: SF-539; assay: Growth inhibition of human SF539 cells at 10 uM after 48 hrs by SRB assay; settings: SF-539, 48 h, read-out: GI; procedure, shortened: as §2
[12] = test system: CCRF-CEM; assay: Growth inhibition of human CCRF-CEM cells at 10 uM after 48 hrs by SRB assay; settings: read-out: GI; procedure, shortened: as §2
[13] = test system: BT-549; assay: Growth inhibition of human BT549 cells at 10 uM after 48 hrs by SRB assay; settings: BT-549, 48 h, read-out: GI; procedure, shortened: as §2
[14] = test system: NCI-H460; assay: Growth inhibition of human NCI-H460 cells at 10 uM after 48 hrs by SRB assay; settings: NCI-H460, 48 h, read-out: GI; procedure, shortened: as §2
[15] = test system: MOLT-4; assay: Growth inhibition of human MOLT4 cells at 10 uM after 48 hrs by SRB assay; settings: MOLT-4, 48 h, read-out: GI; procedure, shortened: as §2
[16] = test system: HOP-62; assay: Growth inhibition of human HOP62 cells at 10 uM after 48 hrs by SRB assay; settings: HOP-62, 48 h, read-out: GI; procedure, shortened: as §2
[17] = test system: A498; assay: Growth inhibition of human A498 cells at 10 uM after 48 hrs by SRB assay; settings: A498, 48 h, read-out: GI; procedure, shortened: as §2
[18] = test system: SNB-19; assay: Growth inhibition of human SNB19 cells at 10 uM after 48 hrs by SRB assay; settings: SNB-19, 48 h, read-out: GI; procedure, shortened: as §1
[19] = test system: HOP-92; assay: Growth inhibition of human HOP92 cells at 10 uM after 48 hrs by SRB assay; settings: HOP-92, 48 h, read-out: GI; procedure, shortened: as §2
[20] = test system: NCI-H23; assay: Growth inhibition of human NCI-H23 cells at 10 uM after 48 hrs by SRB assay; settings: NCI-H23, 48 h, read-out: GI; procedure, shortened: as §2
[21] = test system: HCT-116; assay: Growth inhibition of human HCT116 cells at 10 uM after 48 hrs by SRB assay; settings: HCT-116, 48 h, read-out: GI; procedure, shortened: as §2
[22] = test system: Malme-3M; assay: Growth inhibition of human MALME-3M cells at 10 uM after 48 hrs by SRB assay; settings: read-out: GI; procedure, shortened: as §2
[23] = test system: K562; assay: Growth inhibition of human K562 cells at 10 uM after 48 hrs by SRB assay; settings: K562, 48 h, read-out: GI; procedure, shortened: as §2
[24] = test system: MDA-MB-231; assay: Growth inhibition of human MDA-MB-231 cells at 10 uM after 48 hrs by SRB assay; settings: MDA-MB-231, 48 h, read-out: GI; procedure, shortened: as §2
[25] = test system: PC-3; assay: Growth inhibition of human PC3 cells at 10 uM after 48 hrs by SRB assay; settings: PC-3, 48 h, read-out: GI; procedure, shortened: as §2
[26] = test system: UO-31; assay: Growth inhibition of human UO31 cells at 10 uM after 48 hrs by SRB assay; settings: UO-31, 48 h, read-out: GI; procedure, shortened: as §1
[27] = test system: OVCAR-5; assay: Growth inhibition of human OVCAR5 cells at 10 uM after 48 hrs by SRB assay; settings: OVCAR-5, 48 h, read-out: GI; procedure, shortened: as §2
[28] = test system: ACHN; assay: Growth inhibition of human ACHN cells at 10 uM after 48 hrs by SRB assay; settings: read-out: GI; procedure, shortened: as §2
[29] = test system: MCF7; assay: Growth inhibition of human MCF7 cells at 10 uM after 48 hrs by SRB assay; settings: MCF7, 48 h, read-out: GI; procedure, shortened: as §2
[30] = test system: NCI-H226; assay: Growth inhibition of human NCI-H226 cells at 10 uM after 48 hrs by SRB assay; settings: NCI-H226, 48 h, read-out: GI; procedure, shortened: as §2

Row | SMILES | inhibition of growth at 10 µM [1] [%] | inhibition of growth at 10 µM [2] [%] | inhibition of growth at 10 µM [3] [%] | inhibition of growth at 10 µM [4] [%] | inhibition of growth at 10 µM [5] [%] | inhibition of growth at 10 µM [6] [%] | inhibition of growth at 10 µM [7] [%] | inhibition of growth at 10 µM [8] [%] | inhibition of growth at 10 µM [9] [%] | inhibition of growth at 10 µM [10] [%] | inhibition of growth at 10 µM [11] [%] | inhibition of growth at 10 µM [12] [%] | inhibition of growth at 10 µM [13] [%] | inhibition of growth at 10 µM [14] [%] | inhibition of growth at 10 µM [15] [%] | inhibition of growth at 10 µM [16] [%] | inhibition of growth at 10 µM [17] [%] | inhibition of growth at 10 µM [18] [%] | inhibition of growth at 10 µM [19] [%] | inhibition of growth at 10 µM [20] [%] | also measured
1 | O=c1c2cccc3c(Nc4ccccn4)ccc(c32)c2nc3ccccc3n12 | 22.9 | 51 | 25.5 | 28.3 | 31.5 | 29.8 | 48.2 | 37.7 | < 20 | 21.4 | < 20 | 48.2 | < 20 | 47.3 | 38.2 | 32.2 | < 20 | < 20 | 45.1 | 34.5 | inhibition of growth at 10 µM [21]: 35%; inhibition of growth at 10 µM [22]: < 20%; inhibition of growth at 10 µM [23]: 53.5%; inhibition of growth at 10 µM [24]: 29.4%; inhibition of growth at 10 µM [25]: 36%; inhibition of growth at 10 µM [26]: 53.5%; inhibition of growth at 10 µM [27]: < 20%; inhibition of growth at 10 µM [28]: 23.9%; inhibition of growth at 10 µM [29]: 71.3%; inhibition of growth at 10 µM [30]: 30.4%
2 | CCCCNc1ccc2c3c1cccc3c(=O)n1c3ccccc3nc21 | < 20 | < 20 | < 20 | < 20 | 26 | 84.4 | 56.8 | 36.6 | < 20 | 26.6 | < 20 | 25 | < 20 | 51.6 | 30.6 | < 20 | < 20 | < 20 | 38.8 | 40 | inhibition of growth at 10 µM [21]: < 20%; inhibition of growth at 10 µM [22]: < 20%; inhibition of growth at 10 µM [23]: 21.2%; inhibition of growth at 10 µM [24]: 20.2%; inhibition of growth at 10 µM [25]: < 20%; inhibition of growth at 10 µM [26]: 41.4%; inhibition of growth at 10 µM [27]: < 20%; inhibition of growth at 10 µM [28]: < 20%; inhibition of growth at 10 µM [29]: 89.7%; inhibition of growth at 10 µM [30]: 26.3%
3 | O=c1c2cccc3c(Nc4c(F)cccc4F)ccc(c32)c2nc3ccccc3n12 | < 20 | 24.6 | < 20 | < 20 | 27.3 | 78.5 | 38 | < 20 | < 20 | 20.1 | < 20 | 27.5 | < 20 | 27.3 | 25.9 | < 20 | < 20 | < 20 | 35.8 | < 20 | inhibition of growth at 10 µM [21]: < 20%; inhibition of growth at 10 µM [22]: < 20%; inhibition of growth at 10 µM [23]: < 20%; inhibition of growth at 10 µM [24]: < 20%; inhibition of growth at 10 µM [25]: < 20%; inhibition of growth at 10 µM [26]: 49.4%; inhibition of growth at 10 µM [27]: < 20%; inhibition of growth at 10 µM [28]: < 20%; inhibition of growth at 10 µM [29]: 79.6%; inhibition of growth at 10 µM [30]: 24.9%
